# Active and inactive are the calls of the source. The calls are words filed in the database; no cut-off is given here.
# Tested on: not listed separately
# Test: Efflux ratio in human Caco2 cells at 20 uM incubated for […] by LC-MS/MS analysis
# Format: ADME, cell-based
# Conditions: Caco-2
row,SMILES,"efflux ratio at […], 20 µM"
1,N[C@@H](CC(=O)NC1(c2nc3ccc(OCCCCCC(=O)NC[C@H](O)[C@@H](O)[C@@H](O)[C@H](O)CO)cc3s2)CCS(=O)(=O)CC1)Cc1cc(F)c(F)cc1F.O=C(O)C(F)(F)F,13
2,N[C@@H](CC(=O)NC1(c2nc3ccc(OCCCCCC(=O)NCCS(=O)(=O)O)cc3s2)CCS(=O)(=O)CC1)Cc1cc(F)c(F)cc1F.O=C(O)C(F)(F)F,295

# Tested on: not listed separately
# Test: Solubility in pH 7.0 buffer by nephelometry
# Format: physicochemical
# Conditions: not given
row,SMILES,solubility kinetic
1,N[C@@H](CC(=O)NC1(c2nc3ccc(OCCCCCC(=O)NC[C@H](O)[C@@H](O)[C@@H](O)[C@H](O)CO)cc3s2)CCS(=O)(=O)CC1)Cc1cc(F)c(F)cc1F.O=C(O)C(F)(F)F,20 to 50 µM
2,N[C@@H](CC(=O)NC1(c2nc3ccc(OCCCCCC(=O)NCCS(=O)(=O)O)cc3s2)CCS(=O)(=O)CC1)Cc1cc(F)c(F)cc1F.O=C(O)C(F)(F)F,> 50 µM

# Biological target: Dipeptidyl peptidase 4 (Mus musculus, UniProt P28843)
# Test: Inhibition of DPP4 in C57BL/6 mouse serum pre-incubated for 5 mins followed by Gly-Pro-7-AMC substrate addition by fluorescence based assay
# Format: cell-free
# Conditions: not given
# Dipeptidyl peptidase 4, sequence (P28843 whole entry): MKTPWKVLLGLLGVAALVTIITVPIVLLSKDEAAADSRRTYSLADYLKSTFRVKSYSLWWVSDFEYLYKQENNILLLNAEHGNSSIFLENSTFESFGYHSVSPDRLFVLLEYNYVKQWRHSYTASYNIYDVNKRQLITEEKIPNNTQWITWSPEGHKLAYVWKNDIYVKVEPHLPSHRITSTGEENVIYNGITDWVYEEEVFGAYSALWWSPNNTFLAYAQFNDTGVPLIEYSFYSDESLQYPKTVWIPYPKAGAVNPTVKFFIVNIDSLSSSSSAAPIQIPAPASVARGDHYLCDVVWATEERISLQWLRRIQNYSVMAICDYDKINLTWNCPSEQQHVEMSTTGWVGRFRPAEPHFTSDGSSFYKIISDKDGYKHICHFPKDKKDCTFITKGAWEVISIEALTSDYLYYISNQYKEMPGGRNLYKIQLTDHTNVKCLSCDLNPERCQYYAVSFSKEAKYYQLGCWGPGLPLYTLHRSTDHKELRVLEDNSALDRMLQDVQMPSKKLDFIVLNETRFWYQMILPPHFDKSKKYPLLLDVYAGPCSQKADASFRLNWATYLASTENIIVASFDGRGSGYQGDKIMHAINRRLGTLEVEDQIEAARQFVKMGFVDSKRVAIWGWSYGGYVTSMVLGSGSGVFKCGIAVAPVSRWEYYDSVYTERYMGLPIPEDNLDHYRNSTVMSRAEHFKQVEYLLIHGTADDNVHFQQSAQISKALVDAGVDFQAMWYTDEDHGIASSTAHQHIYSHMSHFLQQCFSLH
row,SMILES,IC50
1,N[C@@H](CC(=O)NC1(c2nc3ccc(OCCCCCC(=O)NC[C@H](O)[C@@H](O)[C@@H](O)[C@H](O)CO)cc3s2)CCS(=O)(=O)CC1)Cc1cc(F)c(F)cc1F.O=C(O)C(F)(F)F,3.5 nM
2,N[C@@H](CC(=O)NC1(c2nc3ccc(OCCCCCCCCCCCC(=O)NC[C@H](O)[C@@H](O)[C@@H](O)[C@H](O)CO)cc3s2)CCS(=O)(=O)CC1)Cc1cc(F)c(F)cc1F,168 nM
3,N[C@@H](CC(=O)NC1(c2nc3ccc(OCCCCCC(=O)NCCS(=O)(=O)O)cc3s2)CCS(=O)(=O)CC1)Cc1cc(F)c(F)cc1F.O=C(O)C(F)(F)F,2 nM

# The remaining lines, values ahead:
row,IC50,SMILES
1,116 nM,C[N+](C)(C)CCNC(=O)CCCCCCCCCCCOc1ccc2nc(C3(NC(=O)C[C@H](N)Cc4cc(F)c(F)cc4F)CCS(=O)(=O)CC3)sc2c1
2,81.8 nM,N[C@@H](CC(=O)NC1(c2nc3ccc(OCCCCCCCCCCCC(=O)NCCS(=O)(=O)O)cc3s2)CCS(=O)(=O)CC1)Cc1cc(F)c(F)cc1F

# Tested on: not listed separately
# Test: Solubility in pH 6.8 buffer by nephelometry
# Format: physicochemical
# Conditions: not given
row,SMILES,solubility kinetic
1,N[C@@H](CC(=O)NC1(c2nc3ccc(OCCCCCC(=O)NC[C@H](O)[C@@H](O)[C@@H](O)[C@H](O)CO)cc3s2)CCS(=O)(=O)CC1)Cc1cc(F)c(F)cc1F.O=C(O)C(F)(F)F,> 50 µM
2,N[C@@H](CC(=O)NC1(c2nc3ccc(OCCCCCC(=O)NCCS(=O)(=O)O)cc3s2)CCS(=O)(=O)CC1)Cc1cc(F)c(F)cc1F.O=C(O)C(F)(F)F,20 to 50 µM

# Tested on: not listed separately
# Test: Apparent permeability from basolateral to apical side in human Caco2 cells at 20 uM incubated for […] by LC-MS/MS analysis
# Format: ADME, cell-based
# Conditions: Caco-2
row,SMILES,"Papp B→A at […], 20 µM"
1,N[C@@H](CC(=O)N1CCn2c(nnc2C(F)(F)F)C1)Cc1cc(F)c(F)cc1F [SITAGLIPTIN],12.2 ×10⁻⁶ cm/s
2,N[C@@H](CC(=O)NC1(c2nc3ccc(OCCCCCC(=O)NC[C@H](O)[C@@H](O)[C@@H](O)[C@H](O)CO)cc3s2)CCS(=O)(=O)CC1)Cc1cc(F)c(F)cc1F.O=C(O)C(F)(F)F,0.27 ×10⁻⁶ cm/s
3,N[C@@H](CC(=O)NC1(c2nc3ccc(OCCCCCC(=O)NCCS(=O)(=O)O)cc3s2)CCS(=O)(=O)CC1)Cc1cc(F)c(F)cc1F.O=C(O)C(F)(F)F,0.59 ×10⁻⁶ cm/s

# Tested on: not listed separately
# Test: Apparent permeability from apical to basolateral side in human Caco2 cells at 20 uM incubated for […] by LC-MS/MS analysis
# Format: ADME, cell-based
# Conditions: Caco-2
row,SMILES,"Papp A→B at […], 20 µM"
1,N[C@@H](CC(=O)N1CCn2c(nnc2C(F)(F)F)C1)Cc1cc(F)c(F)cc1F [SITAGLIPTIN],0.25 ×10⁻⁶ cm/s
2,N[C@@H](CC(=O)NC1(c2nc3ccc(OCCCCCC(=O)NC[C@H](O)[C@@H](O)[C@@H](O)[C@H](O)CO)cc3s2)CCS(=O)(=O)CC1)Cc1cc(F)c(F)cc1F.O=C(O)C(F)(F)F,0.02 ×10⁻⁶ cm/s
3,N[C@@H](CC(=O)NC1(c2nc3ccc(OCCCCCC(=O)NCCS(=O)(=O)O)cc3s2)CCS(=O)(=O)CC1)Cc1cc(F)c(F)cc1F.O=C(O)C(F)(F)F,0.002 ×10⁻⁶ cm/s

# Tested on: Mus musculus
# Test: Inhibition of jejunum DPP4 in BALB/c mouse at 30 mg/kg, po after 8 hrs using Gly-Pro-7-AMC substrate by fluorescence based assay
# Format: functional, organism-based
# Conditions: not given
# In short: (§1)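 Mice were dosed orally at 30 mg/kg and intestinal DPPIV activity was measured 8 h later in three intestinal segments. Activity is expressed relative to a vehicle control group, with n = 6 per group. Data are mean ± SEM, compared with control by Student's t-test.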
row,SMILES,inhibition
1,N[C@@H](CC(=O)N1CCn2c(nnc2C(F)(F)F)C1)Cc1cc(F)c(F)cc1F [SITAGLIPTIN],Active

# Tested on: not listed separately
# Test: Solubility in pH 7.4 buffer by nephelometry
# Format: physicochemical
# Conditions: not given
row,SMILES,solubility kinetic
1,N[C@@H](CC(=O)NC1(c2nc3ccc(OCCCCCC(=O)NC[C@H](O)[C@@H](O)[C@@H](O)[C@H](O)CO)cc3s2)CCS(=O)(=O)CC1)Cc1cc(F)c(F)cc1F.O=C(O)C(F)(F)F,20 to 50 µM
2,N[C@@H](CC(=O)NC1(c2nc3ccc(OCCCCCC(=O)NCCS(=O)(=O)O)cc3s2)CCS(=O)(=O)CC1)Cc1cc(F)c(F)cc1F.O=C(O)C(F)(F)F,> 50 µM

# Tested on: Mus musculus
# Test: Inhibition of colon DPP4 in BALB/c mouse at 30 mg/kg, po after 8 hrs using Gly-Pro-7-AMC substrate by fluorescence based assay
# Format: functional, organism-based
# Conditions: not given
# In short: as §1
row,SMILES,inhibition
1,N[C@@H](CC(=O)N1CCn2c(nnc2C(F)(F)F)C1)Cc1cc(F)c(F)cc1F [SITAGLIPTIN],Active

# Tested on: Mus musculus
# Test: Inhibition of ileum DPP4 in BALB/c mouse at 30 mg/kg, po after 8 hrs using Gly-Pro-7-AMC substrate by fluorescence based assay
# Format: functional, organism-based
# Conditions: not given
# In short: as §1
row,SMILES,inhibition
1,N[C@@H](CC(=O)N1CCn2c(nnc2C(F)(F)F)C1)Cc1cc(F)c(F)cc1F [SITAGLIPTIN],Active

# From ChEMBL document CHEMBL4334524, “Discovery of Highly Polar β-Homophenylalanine Derivatives as Nonsystemic Intestine-Targeted Dipeptidyl Peptidase IV Inhibitors” (J Med Chem, 2019)
